Assay results of several laboratories.
Compare with care: the assays were run in different laboratories.
Cell line: MDA-MB-231
Observed: cell growth or viability

O=C1CCCCC1=C1Sc2nc3ccc(S(=O)(=O)N4CCCC4)cc3nc2S1  viability (MTT; 100 µM; 24 h): 8.2%
COc1cc(OC)c(CN2CCc3cc(OS(N)(=O)=O)c(OC)cc3C2)c(OC)c1  GI50 (WST-1; 96 h): > 100 µM
CCOc1c(OC)cc(CN2CCc3cc(O)c(OC)cc3C2)cc1OC  GI50 (WST-1; 96 h): 0.3 µM
CCOC(=O)C(C(C)=O)=C1Sc2nc3ccc(S(=O)(=O)N4CCCC4)cc3nc2S1  viability (MTT; 100 µM; 24 h): 3.7%
CCCCCCCC(=O)NCC(=O)OC  inhibition (MTT; 10 µM; 48 h): 10%
Cc1ccc2nc(-c3ccc([N+](=O)[O-])cc3)n(Cc3ccc(Cl)cc3)c2c1  IC50 (MTT): 9.02 µM
COc1cc2c(cc1O)CCN(Cc1cccc(OC)c1OC)C2  GI50 (WST-1; 96 h): > 100 µM
COc1cccc2c1C(=O)c1c(O)c3c(c(O)c1C2=O)C[C@@](O)(C(=O)CO)C[C@@H]3O[C@H]1C[C@H](N)[C@H](O)[C@H](C)O1  viability (MTT; 3.125 µM; 24 h): 52.6%
COc1cccc(-c2nc3ccccc3n2Cc2ccccc2)c1  IC50 (MTT): 43.3 µM
CC(=O)O[C@H]1C(=O)[C@@]2(C)[C@H]([C@H](OC(=O)c3ccccc3)[C@]3(O)C[C@H](OC(=O)[C@H](O)[C@@H](NC(=O)c4ccccc4)c4ccccc4)C(C)=C1C3(C)C)[C@]1(OC(C)=O)CO[C@@H]1C[C@@H]2O  GI50 (WST-1; 96 h): 0.002 µM
N#CC(C(=O)Nc1cccc(C(F)(F)F)c1)=C1Sc2nc3ccc(S(=O)(=O)N4CCCC4)cc3nc2S1  viability (MTT; 3.125 µM; 24 h): 77.1%
COc1cc2c(cc1O)CCN(Cc1cccc(OC(C)C)c1)C2  GI50 (WST-1; 96 h): 86 µM
C[C@]12CC[C@@H]3c4ccc(O)cc4CC[C@H]3[C@@H]1CC[C@@H]2O  EC90 (ATP luminescence; 72 h): 40.1 µM
CCOc1ccc(-c2nc3ccc(C)cc3[nH]2)cc1  IC50 (MTT; 48 h): 13.2 µM
CCOc1cccc(CN2CCc3cc(O)c(OC)cc3C2)c1  GI50 (WST-1; 96 h): > 100 µM
COc1cccc(-c2nc3ccc(C)cc3[nH]2)c1  IC50 (MTT; 48 h): 15.6 µM
COc1cc2c(cc1OS(N)(=O)=O)CCN(Cc1cccc(C(C)=O)c1)C2  GI50 (WST-1; 96 h): 0.983 µM
Clc1ccc(-c2nc3ccccc3[nH]2)c(Cl)c1  IC50 (MTT; 48 h): 52.2 µM
COc1ccc(-c2cn(-c3cc(=O)oc4ccc(Br)cc34)nn2)cc1  CC50 (imaging; 72 h): 10.7 µM
Cc1ccc2nc(-c3ccc(Cl)c(Cl)c3)[nH]c2c1  IC50 (MTT; 48 h): 60.2 µM
CCOc1cc(CN2CCc3cc(OS(N)(=O)=O)c(OC)cc3C2)cc(OCC)c1OCC  GI50 (WST-1; 96 h): 4.4 µM
C=CCn1c(-c2ccc(OC)c(OC)c2)nc2ccccc21  IC50 (MTT): 31.2 µM
COc1cc2c(cc1O)CCN(Cc1cccc([N+](=O)[O-])c1)C2  GI50 (WST-1; 96 h): > 100 µM
C[C@]1(c2nc3c(C(N)=O)cccc3[nH]2)CCCN1  EC50 (ATP luminescence; 7 days): > 10 µM
CC/C(=C(\c1ccccc1)c1ccc(OCCN(C)C)cc1)c1ccccc1  EC90 (ATP luminescence; 72 h): 33.4 µM
COc1cc2c(cc1OS(N)(=O)=O)CCN(Cc1cccc(NC(C)=O)c1)C2  GI50 (WST-1; 96 h): > 100 µM
C[C@]12CCCN1CC1=NNC(=O)c3cc(F)cc4[nH]c2c1c34  EC50 (ATP luminescence; 7 days): ~9 µM
Cc1ccc2nc(-c3ccc(Cl)cc3)n(Cc3ccccc3Cl)c2c1  IC50 (MTT): 74.2 µM
COc1cc2c(cc1OS(N)(=O)=O)CCN(Cc1cccc(C#N)c1)C2  GI50 (WST-1; 96 h): 4.7 µM
